Source: PMC6474823 (Molecular cell, 2019)

Target: Hck^3D V284C (Homo sapiens, UniProt P08631, V276C)
Experiment: Inhibitor IC50 determination, fluorescent SFK peptide kinase assay
Format: biochemical
Conditions: 1 mM ATP
How it was run: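 Kinase concentrations were set in the linear range by prior titration: Src3D WT or V284C at 7.5 nM, Hck3D WT or V284C at 5 nM. Kinase was incubated 30 min with test compound (30 μM top, 3-fold serial dilutions, 10 points) and 1 mM ATP in HEPES pH 7.5 buffer with MgCl2, EGTA, BSA, vanadate and BME. Then 20 μM pyrene-labelled SFK peptide was added for 2 h. Fluorescence was read at ex 344/em 405 nm, in triplicate.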

Chain of Hck^3D V284C (P08631 81-526 V276C): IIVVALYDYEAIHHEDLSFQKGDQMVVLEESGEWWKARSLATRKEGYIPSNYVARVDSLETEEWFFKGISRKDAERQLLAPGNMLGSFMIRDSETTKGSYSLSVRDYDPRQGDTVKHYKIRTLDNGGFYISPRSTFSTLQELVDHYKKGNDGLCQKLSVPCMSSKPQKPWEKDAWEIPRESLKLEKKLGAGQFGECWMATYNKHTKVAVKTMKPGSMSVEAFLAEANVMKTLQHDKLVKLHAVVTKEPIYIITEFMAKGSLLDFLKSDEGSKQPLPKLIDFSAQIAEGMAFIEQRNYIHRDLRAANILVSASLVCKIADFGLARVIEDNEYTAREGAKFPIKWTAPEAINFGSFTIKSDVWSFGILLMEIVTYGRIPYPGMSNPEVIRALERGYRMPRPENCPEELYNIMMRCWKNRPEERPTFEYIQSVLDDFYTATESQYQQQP

| Structure (SMILES) | inhibition of Hck V284C (IC50, Figure 4C) |
| --- | --- |
| COCCn1c(/C=C(/C#N)C(=O)NC(C)C)c(-c2ccc(Cl)cc2)c2c(N)ncnc21 [compound 1, (E)- & (Z)-3-(4-Amino-5-(4-chlorophenyl)-7-(2-methoxyethyl)-7H-pyrrolo[2,3-d]pyrimidin-6-yl)-2-cyano-N-isopropylacrylamide] | potently inhibited |
| COCCn1c(/C=C(/C#N)C(=O)NC(C)C)c(-c2ccc(Oc3ccccc3)cc2)c2c(N)ncnc21 [compound 2, (E)- & (Z)-3-(4-Amino-7-(2-methoxyethyl)-5-(4-phenoxyphenyl)-7H-pyrrolo[2,3-d]pyrimidin-6-yl)-2-cyano-N-isopropylacrylamide] | potently inhibited |
